Experimental data: ChEMBL document CHEMBL3244142, “Antifungal properties of 2-bromo-3-fluorosuccinic acid esters and related compounds” (1977)
Values after ≈ are worked out from the molar mass of the structure shown. Active and inactive are the calls of the source. The calls are words filed in the database; no cut-off is given here.

Tests used:
[1] = tested on: Aspergillus niger; assay: Antifungal activity against Aspergillus niger ATCC 1004 at <100 ug/ml at pH 5.6 after 5 days in absence of 10% beef serum; type: functional, organism-based
How it was run: (§1)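 Agar-dilution MIC in Sabouraud dextrose agar at pH 5.6 or 7.0, with or without 10% beef serum. Plates were incubated at 28 °C for 5 days. MIC is the lowest concentration (µg/mL) giving 100% inhibition. Steps were 1 µg/mL up to 10, 2 µg/mL from 10–20, and 10 µg/mL from 20–100; 100 µg/mL was the top level, and no inhibition there is scored as >100.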

[2] = tested on: Candida albicans; assay: Antifungal activity against Candida albicans ATCC 10231 at <100 ug/ml at pH 5.6 after 20 h in presence of 10% beef serum
[3] = tested on: Candida albicans; assay: Antifungal activity against Candida albicans ATCC 10231 at <100 ug/ml at pH 7 after 20 h in absence of 10% beef serum
[4] = tested on: Mucor mucedo; assay: Antifungal activity against Mucor mucedo ATCC 7941 at <100 ug/ml at pH 7 after 20 h in absence of 10% beef serum
[5] = tested on: Mucor mucedo; assay: Antifungal activity against Mucor mucedo ATCC 7941 at <100 ug/ml at pH 7 after 20 h in presence of 10% beef serum
[6] = tested on: Candida albicans; assay: Antifungal activity against Candida albicans ATCC 10231 at <100 ug/ml at pH 7 after 20 h in presence of 10% beef serum
[7] = tested on: Trichophyton mentagrophytes; assay: Antifungal activity against Trichophyton mentagrophytes ATCC 9129 at <100 ug/ml at pH 5.6 after 5 days in presence of 10% beef serum; type: functional, organism-based; how it was run: as §1
[8] = tested on: Trichophyton mentagrophytes; assay: Antifungal activity against Trichophyton mentagrophytes ATCC 9129 at <100 ug/ml at pH 7 after 5 days in presence of 10% beef serum; type: functional, organism-based; how it was run: as §1
[9] = tested on: Candida albicans; assay: Antifungal activity against Candida albicans ATCC 10231 at <100 ug/ml at pH 5.6 after 20 h in absence of 10% beef serum
[10] = tested on: Aspergillus niger; assay: Antifungal activity against Aspergillus niger ATCC 1004 at <100 ug/ml at pH 7 after 5 days in presence of 10% beef serum; type: functional, organism-based; how it was run: as §1
[11] = tested on: Trichophyton mentagrophytes; assay: Antifungal activity against Trichophyton mentagrophytes ATCC 9129 at <100 ug/ml at pH 7 after 5 days in absence of 10% beef serum; type: functional, organism-based; how it was run: as §1
[12] = tested on: Mucor mucedo; assay: Antifungal activity against Mucor mucedo ATCC 7941 at <100 ug/ml at pH 5.6 after 20 h in absence of 10% beef serum
[13] = tested on: Aspergillus niger; assay: Antifungal activity against Aspergillus niger ATCC 1004 at <100 ug/ml at pH 7 after 5 days in absence of 10% beef serum; type: functional, organism-based; how it was run: as §1
[14] = tested on: Mucor mucedo; assay: Antifungal activity against Mucor mucedo ATCC 7941 at <100 ug/ml at pH 5.6 after 20 h in presence of 10% beef serum
[15] = tested on: Trichophyton mentagrophytes; assay: Antifungal activity against Trichophyton mentagrophytes ATCC 9129 at <100 ug/ml at pH 5.6 after 5 days in absence of 10% beef serum; type: functional, organism-based; how it was run: as §1
[16] = tested on: Aspergillus niger; assay: Antifungal activity against Aspergillus niger ATCC 1004 at <100 ug/ml at pH 5.6 after 5 days in presence of 10% beef serum; type: functional, organism-based; how it was run: as §1
[17] = tested on: Trichophyton mentagrophytes; assay: Antifungal activity against Trichophyton mentagrophytes ATCC 9129 at pH 5.6 after 5 days in absence of 10% beef serum; type: functional; conditions: Trichophyton mentagrophytes, ATCC 9129, 120 h; read-out: MIC; how it was run: as §1
[18] = tested on: Mucor mucedo; assay: Antifungal activity against Mucor mucedo ATCC 7941 at pH 7 after 20 h in absence of 10% beef serum; conditions: ATCC 7941, 20 h
[19] = tested on: Mucor mucedo; assay: Antifungal activity against Mucor mucedo ATCC 7941 at pH 5.6 after 20 h in absence of 10% beef serum; conditions: ATCC 7941, 20 h
[20] = tested on: Mucor mucedo; assay: Antifungal activity against Mucor mucedo ATCC 7941 at pH 5.6 after 20 h in presence of 10% beef serum; conditions: ATCC 7941, 20 h
[21] = tested on: Aspergillus niger; assay: Antifungal activity against Aspergillus niger ATCC 1004 at pH 5.6 after 5 days in absence of 10% beef serum; type: functional; conditions: Aspergillus niger, ATCC 1004, 120 h; read-out: MIC; how it was run: as §1
[22] = tested on: Aspergillus niger; assay: Antifungal activity against Aspergillus niger ATCC 1004 at pH 5.6 after 5 days in presence of 10% beef serum; type: functional; conditions: Aspergillus niger, ATCC 1004, 120 h; read-out: MIC; how it was run: as §1
[23] = tested on: Candida albicans; assay: Antifungal activity against Candida albicans ATCC 10231 at pH 7 after 20 h in presence of 10% beef serum; conditions: ATCC 10231, 20 h
[24] = tested on: Candida albicans; assay: Antifungal activity against Candida albicans ATCC 10231 at pH 5.6 after 20 h in presence of 10% beef serum; conditions: ATCC 10231, 20 h
[25] = tested on: Aspergillus niger; assay: Antifungal activity against Aspergillus niger ATCC 1004 at pH 7 after 5 days in absence of 10% beef serum; type: functional; conditions: Aspergillus niger, ATCC 1004, 120 h; read-out: MIC; how it was run: as §1
[26] = tested on: Candida albicans; assay: Antifungal activity against Candida albicans ATCC 10231 at pH 7 after 20 h in absence of 10% beef serum; conditions: ATCC 10231, 20 h
[27] = tested on: Aspergillus niger; assay: Antifungal activity against Aspergillus niger ATCC 1004 at pH 7 after 5 days in presence of 10% beef serum; type: functional; conditions: Aspergillus niger, ATCC 1004, 120 h; read-out: MIC; how it was run: as §1
[28] = tested on: Candida albicans; assay: Antifungal activity against Candida albicans ATCC 10231 at pH 5.6 after 20 h in absence of 10% beef serum; conditions: ATCC 10231, 20 h
[29] = tested on: Mucor mucedo; assay: Antifungal activity against Mucor mucedo ATCC 7941 at pH 7 after 20 h in presence of 10% beef serum; conditions: ATCC 7941, 20 h
[30] = tested on: Trichophyton mentagrophytes; assay: Antifungal activity against Trichophyton mentagrophytes ATCC 9129 at pH 5.6 after 5 days in presence of 10% beef serum; type: functional; conditions: Trichophyton mentagrophytes, ATCC 9129, 120 h; read-out: MIC; how it was run: as §1
[31] = tested on: Trichophyton mentagrophytes; assay: Antifungal activity against Trichophyton mentagrophytes ATCC 9129 at pH 7 after 5 days in absence of 10% beef serum; type: functional; conditions: Trichophyton mentagrophytes, ATCC 9129, 120 h; read-out: MIC; how it was run: as §1
[32] = tested on: Trichophyton mentagrophytes; assay: Antifungal activity against Trichophyton mentagrophytes ATCC 9129 at pH 7 after 5 days in presence of 10% beef serum; type: functional; conditions: Trichophyton mentagrophytes, ATCC 9129, 120 h; read-out: MIC; how it was run: as §1

Compound	inhibition [1]	inhibition [2]	inhibition [3]	inhibition [4]	inhibition [5]	inhibition [6]	inhibition [7]	inhibition [8]	inhibition [9]	inhibition [10]	inhibition [11]	inhibition [12]	inhibition [13]	inhibition [14]	inhibition [15]	inhibition [16]	other results
CCCCCCOC(=O)[C@@H](F)[C@@H](Br)C(=O)OCCCCCC (relative stereo)	inactive	inactive	inactive	inactive	inactive	inactive	inactive	inactive	inactive	inactive	inactive	inactive	inactive	inactive	inactive	inactive	–
CCCCCCOC(=O)/C=C/C(=O)OCCCCCC	inactive	inactive	inactive	inactive	inactive	inactive	inactive	inactive	inactive	inactive	inactive	inactive	inactive	inactive	inactive	inactive	–
COC(=O)C#CC(=O)OC	inactive	inactive	inactive	–	inactive	inactive	inactive	inactive	inactive	inactive	inactive	–	inactive	–	–	inactive	MIC [17]: 40 µg/mL (≈ 281 µM); MIC [18]: 70 µg/mL (≈ 493 µM); MIC [19]: 8 µg/mL (≈ 56.3 µM); MIC [20]: 30 µg/mL
COC(=O)C(Br)C(C)F (stereo not given)	inactive	inactive	inactive	inactive	inactive	inactive	inactive	inactive	inactive	inactive	inactive	inactive	inactive	inactive	inactive	inactive	–
CCCCCCOC(=O)[C@H](F)[C@@H](Br)C(=O)OCCCCCC (relative stereo)	inactive	inactive	inactive	inactive	inactive	inactive	inactive	inactive	inactive	inactive	inactive	inactive	inactive	inactive	inactive	inactive	–
O=c1[nH]cc(F)c(=O)[nH]1	inactive	inactive	inactive	inactive	inactive	inactive	inactive	inactive	inactive	inactive	inactive	inactive	inactive	inactive	inactive	inactive	–
Nc1nc(=O)[nH]cc1F [FLUCYTOSINE]	–	–	–	inactive	inactive	–	inactive	inactive	–	–	inactive	inactive	–	inactive	inactive	–	MIC [21]: 9 µg/mL (≈ 69.7 µM); MIC [22]: 8 µg/mL; MIC [23]: 14 µg/mL; MIC [24]: 14 µg/mL; MIC [25]: 7 µg/mL (≈ 54.2 µM); MIC [26]: 9 µg/mL (≈ 69.7 µM); MIC [27]: 10 µg/mL; MIC [28]: 9 µg/mL (≈ 69.7 µM)
CCCCCCOC(=O)/C=C\C(=O)OCCCCCC	inactive	inactive	inactive	inactive	inactive	inactive	inactive	inactive	inactive	inactive	inactive	inactive	inactive	inactive	inactive	inactive	–
COC(=O)/C=C/CC(=O)OC	inactive	inactive	inactive	inactive	inactive	inactive	inactive	inactive	inactive	inactive	inactive	inactive	inactive	inactive	inactive	inactive	–
CC1/C=C/C=C/C=C/C=C/C=C/C=C/C=C/C(OC2O[C@H](C)[C@@H](O)[C@H](N)[C@@H]2O)CC(O)C(C(=O)O)C(O)CC(=O)CC(O)CC(O)CC(O)CC(=O)CCCC(=O)CC(=O)OC1C(C)CC(C)C(O)CC(=O)c1ccc(N)cc1 (stereo not given in full)	–	–	–	–	–	–	–	–	–	–	–	–	–	–	–	–	MIC [21]: 2 µg/mL (≈ 1.8 µM); MIC [22]: 5 µg/mL; MIC [17]: < 1 µg/mL; MIC [29]: 2 µg/mL; MIC [23]: 2 µg/mL; MIC [18]: < 1 µg/mL; MIC [30]: < 1 µg/mL; MIC [24]: < 1 µg/mL; MIC [31]: 3 µg/mL (≈ 2.7 µM); MIC [19]: < 1 µg/mL; MIC [25]: 8 µg/mL (≈ 7.21 µM); MIC [26]: < 1 µg/mL; MIC [20]: < 1 µg/mL; MIC [32]: 9 µg/mL; MIC [27]: 10 µg/mL; MIC [28]: < 1 µg/mL
